Drawing on ChEMBL document CHEMBL1136574, “Organic phenyl arsonic acid compounds with potent antileukemic activity” (Bioorg Med Chem Lett, 2003), this text covers IC50 for eleven molecules.

In one test the test system is MOLT-3. Description: Antileukemic activity against human leukemia MOLT-3(T-lineage ALL) cell line. Format: functional, cell-based. The gist of the method: (§1)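 Cells treated with compounds in 96-well plates, incubated 48 h at 37 °C; cytotoxicity read by MTT assay; IC50 values calculated by curve fitting.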
Another test concerns NALM-6. The experiment in a line: Antileukemic activity against human leukemia NALM-6 (B-lineage ALL) cell line. Format: functional, cell-based. The gist of the method: as §1

In the case of `COc1cc2ncnc(Nc3ccc([As](=O)(O)O)cc3)c2cc1OC`, the half-maximal inhibitory concentration (IC50) in the test on MOLT-3 and with NALM-6 was more than 100 µM each time.

In the case of `COc1cc2ncnc(Nc3ccccc3[As](=O)(O)O)c2cc1OC`, the IC50 in the test on MOLT-3 was determined as 55.6 µM; in the test on NALM-6 it was 46.6 µM.

With `CSc1nccc(Nc2ccc(/N=N/c3ccc([As](=O)(O)O)cc3)cc2)n1`, the IC50 worked out at 4.1 µM in the test with MOLT-3 and 6.1 µM with NALM-6.

`O=[As](O)(O)c1ccc(/N=N/c2ccc(Nc3[nH]cnc4ncnc3-4)cc2)cc1`: the IC50 in the test on MOLT-3 came out at 21.6 µM; with NALM-6 it was 22.5 µM.

As for `COc1cc2ncnc(Nc3ccc(/N=N/c4ccc([As](=O)(O)O)cc4)cc3)c2cc1OC`, the values for the concentration for half-maximal inhibition (IC50) in the test with MOLT-3 and in the test with NALM-6 were 13.9 µM and 16.9 µM, respectively.

Consider `O=[As](O)(O)c1ccc(/N=N/c2ccc(Nc3nc(C(Cl)(Cl)Cl)nc4ccccc34)cc2)cc1`, for which the results for the IC50 with MOLT-3 and in the test with NALM-6 were 2 µM and 1.1 µM, respectively.

`CSc1nccc(Nc2ccccc2[As](=O)(O)O)n1`: the IC50 with MOLT-3 was 2.3 µM; in the test with NALM-6, 1.5 µM.

`CSc1nccc(Nc2ccc([As](=O)(O)O)cc2)n1`: the IC50 in the test with MOLT-3 was 9.1 µM; with NALM-6, 5.6 µM.

Take `O=[As](O)(O)c1ccc(Nc2nc(C(Cl)(Cl)Cl)nc3ccccc23)cc1`: the IC50 in the test on MOLT-3 and with NALM-6 was more than 100 µM throughout.

For `O=[As](O)(O)c1ccccc1Nc1nc(C(Cl)(Cl)Cl)nc2ccccc12`, the IC50 in the test on MOLT-3 and in the test on NALM-6 was more than 100 µM throughout.

For the molecule `Nc1ccc([As](=O)(O)O)cc1` [ARSANILIC ACID], in the test on NALM-6, the IC50 is more than 100 µM.

As usually defined, the IC50 is the concentration at which inhibition is half-maximal. Lower therefore signals inhibition by little substance.
